Here are results for one compound from ChEMBL document CHEMBL4330127, “Discovery of Novel Pyruvate Dehydrogenase Kinase 4 Inhibitors for Potential Oral Treatment of Metabolic Diseases” (J Med Chem, 2019).

In this assay the target is Cytochrome P450 1A2 (Homo sapiens, UniProt P05177). Description: Inhibition of CYP1A2 in human liver microsomes assessed as reduction in phenacetin-O-deethylation by tandem mass spectrometry analysis. It counts as ADME. The essentials:
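Pooled human liver microsomes incubated with compound at 0–50 μM final; CYP probe activities (phenacetin O-deethylation for 1A2, tolbutamide 4-hydroxylation for 2C9, omeprazole hydroxylation for 2C19, dextromethorphan O-demethylation for 2D6) run as a cocktail incubation and quantified by tandem MS; duplicates; IC50 derived.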

Molecules are shown by their SMILES. pIC50: −log10 of the molar value.

Chain of Cytochrome P450 1A2 (P05177 whole entry): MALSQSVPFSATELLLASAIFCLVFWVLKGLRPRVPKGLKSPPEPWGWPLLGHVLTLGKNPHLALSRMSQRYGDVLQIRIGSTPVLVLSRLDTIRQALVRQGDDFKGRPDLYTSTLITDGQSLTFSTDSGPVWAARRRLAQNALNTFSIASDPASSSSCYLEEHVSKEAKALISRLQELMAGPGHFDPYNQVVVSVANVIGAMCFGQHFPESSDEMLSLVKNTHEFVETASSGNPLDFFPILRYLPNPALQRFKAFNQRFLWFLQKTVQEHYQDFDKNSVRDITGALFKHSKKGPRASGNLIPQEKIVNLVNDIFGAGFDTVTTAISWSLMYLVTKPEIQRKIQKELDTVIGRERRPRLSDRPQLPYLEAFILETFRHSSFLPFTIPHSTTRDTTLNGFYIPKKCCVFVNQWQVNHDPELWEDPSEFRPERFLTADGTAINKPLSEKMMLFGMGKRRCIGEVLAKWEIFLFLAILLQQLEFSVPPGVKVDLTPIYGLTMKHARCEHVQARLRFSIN

For `Cl.O=C1c2ccccc2C(=O)c2c1cccc2-c1cnn(C2CCNCC2)c1`, the pIC50 is 4.79.
